In ChEMBL document CHEMBL5532745, “Enzymatic Synthesis of Austroeupatol Esters with Enhanced Antiprotozoal Activity” (ACS Med Chem Lett, 2024) one finds inhibition of growth, IC50 and CC50 data, which are given here for 13 compounds.

Where only a bound is given, the exact number is not on record here.

The test system of data set [1] is Leishmania infantum. The data set is described as follows: Antiprotozoal activity against Leishmania infantum MHOM/BR/2002/LPC-RPV promastigotes assessed as growth inhibition at 25 uM incubated for 5 days relative to control. Type of data set: functional. To be noted: 120 h, time 5 day, read-out: GI.
For data set [2], the system named is Trypanosoma cruzi. The data set is described as follows: Antiprotozoal activity against Trypanosoma cruzi epimastigotes assessed as growth inhibition at 25 uM incubated for 5 days relative to control. Type of data set: functional. To be noted: 120 h, time 5 day, read-out: GI.
For data set [3], the system named is Trypanosoma cruzi. The data set is described as follows: Antiprotozoal activity against Trypanosoma cruzi Tulahuen strain amastigotes expressing Escherichia coli beta-galactosidase cultured in Vero cells assessed as growth inhibition at 10 uM incubated for 5 days relative to control. As to conditions: 120 h, time 5 day, read-out: GI. Type of data set: functional. In short, it runs like this:
(§1)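 Vero cells infected with trypomastigotes carrying β-galactosidase; intracellular parasites exposed to compounds, growth inhibition read spectrophotometrically.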

Data set [4] deals with Trypanosoma cruzi. The data set is described as follows: Antiprotozoal activity against Trypanosoma cruzi Tulahuen strain amastigotes expressing Escherichia coli beta-galactosidase cultured in Vero cells assessed as growth inhibition incubated for 5 days. It counts as functional, organism-based. As to conditions: 120 h. In short, it runs like this:
as §1

A short description of data set [5]: Cytotoxicity against African green monkey Vero cells incubated for 48 hrs by MTT assay. As to conditions: chlorocebus sabaeus. Type of data set: toxicity, cell-based. The procedure, abridged: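 Uninfected Vero cells exposed to compounds; viability read by MTT assay to estimate cytotoxicity for selectivity assessment.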
Background: Tetrazolium assays rely on reduction of a dye to a coloured formazan, in cell work by metabolically active cells.

Data set [6] deals with Leishmania infantum. The data set is described as follows: Antiprotozoal activity against Leishmania infantum MHOM/BR/2002/LPC-RPV promastigotes assessed as growth inhibition at 25 uM incubated for 5 days. It counts as functional, organism-based.

In the case of `C=C1CC[C@@H]2[C@H](COC(=O)CCc3c[nH]c4ccccc34)[C@H](O)[C@H](O)C[C@@]2(C)[C@@H]1CCc1ccoc1`, the inhibition of growth at 25 µM in the data set on Leishmania infantum [1] was determined as 91.5%; in the data set on Trypanosoma cruzi [2], 64.3%. Also, in the data set with Trypanosoma cruzi [3], the inhibition of growth at 10 µM was 98.7%. In the data set with Trypanosoma cruzi [4], the 50% inhibitory concentration (IC50) came to 2.26 µM. The compound also yielded a CC50 at 48 h in data set [5] of under 10 µM.
Turning to `C=C1CC[C@@H]2[C@H](COC(=O)CCCCCCCCCCC)[C@H](OC(=O)CCCCCCCCCCC)[C@H](O)C[C@@]2(C)[C@@H]1CCc1ccoc1`, the inhibition of growth at 25 µM in the data set on Leishmania infantum [1] was determined as 2.4%; in the data set with Trypanosoma cruzi [2] it was 46.8%. The inhibition of growth at 10 µM in the data set on Trypanosoma cruzi [3] was found to be 4.73%.
Turning to `C=C1CC[C@@H]2[C@H](COC(=O)CCCCCCCCCCCCCCC)[C@H](OC(=O)CCCCCCCCCCCCCCC)[C@H](O)C[C@@]2(C)[C@@H]1CCc1ccoc1`, the inhibition of growth at 25 µM amounted to 0% in the data set with Leishmania infantum [1] and 31.8% with Trypanosoma cruzi [2]. In the data set on Trypanosoma cruzi [3], the inhibition of growth at 10 µM stood at 2.06%.
In the case of `C=C1CC[C@@H]2[C@H](COC(=O)CCCC)[C@H](O)[C@H](O)C[C@@]2(C)[C@@H]1CCc1ccoc1`, the figures for the inhibition of growth at 25 µM with Leishmania infantum [1] and with Trypanosoma cruzi [2] were 94.1% and 93.5%, respectively. Further, the inhibition of growth at 10 µM in the data set with Trypanosoma cruzi [3] is 99.1%. Besides, in the data set on Trypanosoma cruzi [4], the IC50 is 8.5 µM. The CC50 at 48 h in data set [5] turned out to be 19.3 µM.
Take `C=C1CC[C@@H]2[C@H](COC(=O)CCCCCCC)[C@H](O)[C@H](O)C[C@@]2(C)[C@@H]1CCc1ccoc1`: the inhibition of growth at 25 µM worked out at 57.1% in the data set with Leishmania infantum [1] and 99.5% in the data set on Trypanosoma cruzi [2]. Moreover, in the data set with Trypanosoma cruzi [3], the inhibition of growth at 10 µM amounted to 100%. The IC50 in the data set on Trypanosoma cruzi [4] is 7.03 µM. In data set [5], this compound returned a CC50 at 48 h of 18.1 µM.
As for `C=C1CC[C@@H]2[C@H](COC(=O)CCCCCCC)[C@H](OC(=O)CCCCCCC)[C@H](O)C[C@@]2(C)[C@@H]1CCc1ccoc1`, the inhibition of growth at 25 µM in the data set on Leishmania infantum [1] came to 16.4%; with Trypanosoma cruzi [2], 27.4%. In the data set with Trypanosoma cruzi [3], the inhibition of growth at 10 µM was 9.79%.
With `C=C1CC[C@@H]2[C@H](COC(C)=O)[C@H](O)[C@H](O)C[C@@]2(C)[C@@H]1CCc1ccoc1`, the inhibition of growth at 25 µM is 15.7% in the data set on Leishmania infantum [1] and 21.6% with Trypanosoma cruzi [2]. For the same compound, the inhibition of growth at 10 µM in the data set with Trypanosoma cruzi [3] amounted to 22.7%.
Regarding `C=C1CC[C@@H]2[C@H](CO)[C@H](O)[C@H](O)C[C@@]2(C)[C@@H]1CCc1ccoc1`, the results for the inhibition of growth at 25 µM in the data set on Leishmania infantum [1] and with Trypanosoma cruzi [2] were 0% and 24.9%, respectively. For the same compound, in the data set on Trypanosoma cruzi [3], the inhibition of growth at 10 µM worked out at 28%. In the data set with Trypanosoma cruzi [4], the IC50 is over 15 µM. For the same compound, in data set [5], the CC50 at 48 h is 85.4 µM.
MEGLUMINE ANTIMONATE: in the data set on Leishmania infantum [6], the IC50 is 20 µM.
As to `O=C(Cn1ccnc1[N+](=O)[O-])NCc1ccccc1` [BENZNIDAZOLE], the IC50 in the data set on Trypanosoma cruzi [4] came to 0.94 µM. Besides, the CC50 at 48 h in data set [5] was over 384 µM.
Take `C=C1CC[C@@H]2[C@H](COC(=O)CCCCCCCCCCC)[C@H](O)[C@H](O)C[C@@]2(C)[C@@H]1CCc1ccoc1`: the inhibition of growth at 25 µM is 29.1% in the data set on Leishmania infantum [1] and 69.7% in the data set on Trypanosoma cruzi [2]. Also, the inhibition of growth at 10 µM in the data set with Trypanosoma cruzi [3] is 12.5%.
Regarding `C=C1CC[C@@H]2[C@H](COC(=O)CCCCCCCCCCCCCCC)[C@H](O)[C@H](O)C[C@@]2(C)[C@@H]1CCc1ccoc1`, the inhibition of growth at 25 µM came out at 0% in the data set on Leishmania infantum [1] and 24.9% in the data set with Trypanosoma cruzi [2]. Also, in the data set on Trypanosoma cruzi [3], the inhibition of growth at 10 µM stood at 2.98%.
For the compound `C=C1CC[C@@H]2[C@H](COC(=O)CCCC[C@@H]3CCSS3)[C@H](O)[C@H](O)C[C@@]2(C)[C@@H]1CCc1ccoc1`, the inhibition of growth at 25 µM with Leishmania infantum [1] came to 47.7%; in the data set on Trypanosoma cruzi [2], 58.5%. Also, the inhibition of growth at 10 µM with Trypanosoma cruzi [3] was 95.2%. Also, the IC50 in the data set with Trypanosoma cruzi [4] came out at 2.06 µM. Also, in data set [5], the CC50 at 48 h was under 10 µM.

In general, IC50 refers to the concentration that inhibits the measured activity by half. The CC50 is the concentration that lowers cell viability or growth by half.
